In ChEMBL document CHEMBL1157861, “Phosphaisocoumarins as a new class of potent inhibitors for pancreatic cholesterol esterase” (Eur J Med Chem, 2010):
The source made the active and inactive calls. No cut-off for these calls is given here.

How the values were obtained:
[1] = Inhibition of pig pancreatic cholesterol esterase assessed as p-nitrophenylbutyrate hydrolysis after 1 min; design: species or system Sus scrofa
Procedure, shortened: (§1)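 Porcine pancreatic CEase (0.0125 mU) is pre-incubated for 1 min with varied inhibitor concentrations in 0.1 M sodium phosphate, pH 7.04, with 0.1 M NaCl. PNPB (0.1 mM) is then added and hydrolysis is followed by A405 for 1 min. Compounds are also checked at one fixed top concentration. Each concentration is run in triplicate and averaged.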

[2] = Inhibition of pig pancreatic cholesterol esterase assessed as p-nitrophenylbutyrate hydrolysis at 100 uM after 1 min; design: species or system Sus scrofa; procedure, shortened: as §1
[3] = organism: Sus scrofa; assay: Reversible inhibition of pig pancreatic cholesterol esterase assessed as p-nitrophenylbutyrate hydrolysis after 1 min
[4] = organism: Sus scrofa; assay: Reversible inhibition of pig pancreatic cholesterol after 6 hrs absence of p-nitrophenylbutyrate
Procedure, shortened: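 CEase and excess inhibitor are incubated without substrate in sodium phosphate buffer, pH 7.04, with 5% acetonitrile by volume, at 25 °C for up to 6 h. Samples are checked periodically by TLC.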

[5] = Competitive inhibition of pig pancreatic cholesterol esterase assessed as p-nitrophenylbutyrate hydrolysis after 1 min by Lineweaver-Burke plot analysis; design: species or system Sus scrofa
Procedure, shortened: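 For kinetics, CEase (0.0125 mU) is pre-incubated 1 min with inhibitor in sodium phosphate buffer. PNPB is then added at 0.07–0.3 mM and the A405 change is followed for 1 min at each substrate level. Mechanism is assigned from the rate data across substrate and inhibitor concentrations.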

Structure (SMILES) | IC50 [1] | further results
CCOP1(=O)OC(c2ccc(CC)cc2)=C(Cl)c2ccc(Cl)cc21 (centres undefined) | 8.9 µM | 
CCOP1(=O)OC(c2ccc(CC)cc2)=Cc2ccc(Cl)cc21 (centres undefined) | 40.3 µM | 
CCOP1(=O)OC(c2ccccc2)=C(I)c2ccc(Cl)cc21 (centres undefined) | 47.9 µM | 
CCOP1(=O)OC(C2CC2)=C(Br)c2ccc(OC)cc21 (centres undefined) |  | IC50 [2]: Not Active
CCOP1(=O)OC(C2CC2)=C(Br)c2ccc(Cl)cc21 (centres undefined) |  | IC50 [2]: Not Active
CCOP1(=O)OC(c2ccccc2)=Cc2ccccc21 (centres undefined) | 63.6 µM | 
O=P1(O)OC(c2ccccc2)=Cc2ccccc21 | 96.3 µM | 
CCOP1(=O)OC(c2ccccc2)=C(Br)c2ccccc21 (centres undefined) | 18.9 µM | 
CCOP1(=O)OC(CO)=Cc2ccc(OC)cc21 (centres undefined) | 79.4 µM | 
CCOP1(=O)OC(c2ccc(OC)cc2)=C(Br)c2ccc(Cl)cc21 (centres undefined) | 47.9 µM | 
CCOP1(=O)OC(c2ccc(CC)cc2)=C(Br)c2ccc(Cl)cc21 (centres undefined) | 6.4 µM | 
O=P1(O)OC(c2ccccc2)=C(Cl)c2ccc(Cl)cc21 | 14.6 µM | 
CCOP1(=O)OC(c2ccc(OC)cc2)=C(I)c2ccc(Cl)cc21 (centres undefined) | 26.2 µM | 
CCOP1(=O)OC(c2ccccc2)=C(I)c2ccc(OC)cc21 (centres undefined) | 54.5 µM | 
CCCCC1=C(I)c2ccccc2P(=O)(OCC)O1 (centres undefined) |  | IC50 [2]: Not Active
CCOP1(=O)OC(c2ccccc2)=C(Br)c2ccc(Cl)cc21 (centres undefined) | 51.2 µM | 
CCOP1(=O)OC(c2ccccc2)=C(C#Cc2ccccc2)c2ccccc21 (centres undefined) | 2.3 µM | Activity [3]: Active; Activity [4]: inactive; Ki [5]: 1.9 µM
CCOP1(=O)OC(c2ccc(CC)cc2)=C(CC(=O)c2ccccc2)c2ccc(Cl)cc21 (centres undefined) | 5.1 µM | 
CCCCC1=C(Br)c2ccc(Cl)cc2P(=O)(OCC)O1 (centres undefined) |  | IC50 [2]: Not Active
CCCCC1=C(Cl)c2ccc(Cl)cc2P(=O)(OCC)O1 (centres undefined) |  | IC50 [2]: Not Active
O=P1(O)OC(c2ccccc2)=Cc2ccc(Cl)cc21 | 38.7 µM | 
CCOP1(=O)OC(C2CC2)=C(Cl)c2ccc(OC)cc21 (centres undefined) | > 150 µM | 
CCOP1(=O)OC(C2CC2)=C(I)c2ccc(Cl)cc21 (centres undefined) |  | IC50 [2]: Not Active

Structure (SMILES) | IC50 [1] | further results
CCOP1(=O)OC(C2CC2)=C(Cl)c2ccc(Cl)cc21 (centres undefined) | > 100 µM | 
CCCCC1=C(Cl)c2ccccc2P(=O)(OCC)O1 (centres undefined) |  | IC50 [2]: Not Active
CCOP1(=O)OC(c2ccc(CC)cc2)=C(I)c2ccc(Cl)cc21 (centres undefined) | 4.8 µM | Activity [3]: Active; Activity [4]: inactive; Ki [5]: 4.2 µM
CCCCC1=Cc2ccccc2P(=O)(OCC)O1 (centres undefined) |  | IC50 [2]: Not Active
CCCCC1=Cc2ccccc2P(=O)(O)O1 | 62.6 µM | 
CCOP1(=O)OC(c2ccccc2)=C(Br)c2ccc(OC)cc21 (centres undefined) | 34.4 µM | 
CCOP1(=O)OC(c2ccccc2)=C(Cl)c2ccc(OC)cc21 (centres undefined) | 89.6 µM | 
CCOP1(=O)OC(C2CC2)=Cc2ccc(Cl)cc21 (centres undefined) |  | IC50 [2]: Not Active
CCOP1(=O)OC(c2ccccc2)=C(I)c2ccccc21 (centres undefined) | 30.3 µM | 
COc1ccc2c(c1)P(=O)(O)OC(c1ccccc1)=C2Br | 57.4 µM | 
CCOP1(=O)OC(c2ccc([N+](=O)[O-])cc2)=Cc2ccc(Cl)cc21 (centres undefined) | > 100 µM | 
CCOP1(=O)OC(c2ccc(CC)cc2)=C(C#Cc2ccccc2)c2ccc(Cl)cc21 (centres undefined) | 8.5 µM | 
CCOP1(=O)OC(c2ccccc2)=C(Cl)c2ccccc21 (centres undefined) | 12.7 µM | 
CCOP1(=O)OC(c2ccccc2)=Cc2ccc(OC)cc21 (centres undefined) | 77.4 µM | 
CCOP1(=O)OC(c2ccccc2)=C(Cl)c2ccc(Cl)cc21 (centres undefined) | 34.8 µM | 
CCCCC1=Cc2ccc(Cl)cc2P(=O)(OCC)O1 (centres undefined) | 43.1 µM | 
O=P1(O)OC(c2ccccc2)=C(Br)c2ccccc21 | 14.1 µM | 
CCCCC1=C(Br)c2ccccc2P(=O)(OCC)O1 (centres undefined) |  | IC50 [2]: Not Active
COc1ccc2c(c1)P(=O)(O)OC(c1ccccc1)=C2 | 102 µM | 
CCOP1(=O)OC(c2ccccc2)=Cc2ccc(Cl)cc21 (centres undefined) | 56.9 µM | 
CCc1ccc(C2=Cc3ccc(Cl)cc3P(=O)(O)O2)cc1 | 58.4 µM | 
O=P1(O)OC(c2ccccc2)=C(Cl)c2ccccc21 | 1.9 µM | Activity [3]: Active; Activity [4]: inactive; Ki [5]: 1.4 µM
